Results on four molecules are retold here after ChEMBL document CHEMBL1148287, “Design of potent, selective, and orally bioavailable inhibitors of cysteine protease cathepsin k” (J Med Chem, 2004).

A value given as a limit tells only on which side of the number the result lay.

In general, bioavailability refers to dose-corrected exposure relative to a reference, in per cent. Low readings indicate little systemic uptake, high ones much systemic uptake. The Vss is a proportionality between amount in the body and measured concentration, not a real space. A word on the Cmax: it is the peak of the concentration-time curve. The Tmax is the time at which the peak concentration occurs. As a reminder, the IC50 is the concentration that inhibits the measured activity by half. Read a high IC50 as a need for much substance. The AUC is the area under the concentration-time curve, a measure of exposure. The term half-life denotes how long it takes for the measured level to halve. Read a low half-life as fast loss.

Data set [1] is described as follows: Selectivity as ratio between IC50 against Cathepsin B and IC50 against Cathepsin K. Put shortly: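 Human liver cathepsin B and recombinant human cathepsin K were each run with Cbz-Phe-Arg-AMC at 10 μM final (Km 400 and 70 μM). Both used pH 5.5 acetate/DTT/NaCl buffer, 10% DMSO, 30 °C and a 2.3 h fluorescence progress-curve read (ex 360/em 440). IC50s were fitted from rate vs [I], and the ratio of the two IC50s was taken.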

Data set [2] in a line: Bioavailability in rat. Format: ADME, organism-based. The conditions noted are these: in vivo. Summed up:
(§1)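 Rats were dosed iv into the femoral vein at 5 mg/kg or orally at 10 mg/kg, from a solution in 15% solutol/citrate buffer/0.1% ascorbic acid, pH 3.5. Blood was drawn from a jugular cannula before dosing and at 0.03–24 h, then clotted to serum. Samples were acetonitrile-precipitated with internal standard and analysed by LC-MS/MS (MRM). Parameters came from noncompartmental analysis.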

Data set [3] has as its target Cathepsin (H and K) (Homo sapiens) (UniProt P09668+P43235). Put plainly: Selectivity for Cathepsins H and K, ratio of IC50. Format: protein assay. Summed up:
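Human liver cathepsin H was run with L-Arg-β-naphthalamide at 50 μM final (Km 195 μM), read at ex 340/em 420. Human cathepsin K used Cbz-Phe-Arg-AMC at 10 μM, read at ex 360/em 440. Both were at pH 5.5 with DTT/NaCl and 10% DMSO at 30 °C, with 2.3 h progress curves. IC50s were fitted from rate vs [I] and ratioed.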

The species entered for a further data set is Rattus norvegicus. The data set can be described thus: Volume of distribution in steady state was determined in rat. Format: ADME, organism-based. The note with it: in vivo. Summed up:
as §1

Data set [4] can be described thus: Peak plasma concentration in rat. Format: ADME, organism-based. Put shortly: as §1
Data set [5] in a line: Maximum time required to achieve Cmax was determined in rat. The conditions noted are these: in vivo. The data set is classed as ADME, organism-based. Put shortly: as §1
For data set [6], the target named is T1, Cathepsin K (Homo sapiens, UniProt P43235).
T1 sequence (P43235 whole entry): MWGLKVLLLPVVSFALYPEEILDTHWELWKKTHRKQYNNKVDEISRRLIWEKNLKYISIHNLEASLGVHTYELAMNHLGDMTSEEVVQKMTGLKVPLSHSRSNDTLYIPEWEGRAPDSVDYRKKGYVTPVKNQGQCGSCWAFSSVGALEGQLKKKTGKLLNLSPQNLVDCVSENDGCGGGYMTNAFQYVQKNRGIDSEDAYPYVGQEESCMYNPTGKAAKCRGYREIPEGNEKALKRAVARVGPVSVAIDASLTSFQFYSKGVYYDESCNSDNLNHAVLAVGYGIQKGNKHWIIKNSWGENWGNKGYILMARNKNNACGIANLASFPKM
The data set can be described thus: Concentration required to inhibit 50% of cysteine protease cathepsin K of human. Put shortly: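 Reactions were started by adding inhibitor plus substrate to enzyme. AMC fluorescence (ex 360/em 440) progress curves were followed over 2.3 h at varied inhibitor concentrations. IC50 was fitted as rate = Vmax/(1+[I]/IC50).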

Data set [7] is described as follows: Percent instability was measured by Rat S9 liver […] metabolism assay, in vitro. Format: ADME, Liver S9 fraction. The note with it: read-out: Activity. Summed up: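 Rat S9 liver metabolism, read as % metabolized after 1 h incubation at 37 °C, run in duplicate.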
Data set [8] in a line: Compound was tested for its cell permeability in the Madin-Darby canine kidney cell monolayer transport assay. Format: ADME, Canis lupus familiaris. The conditions noted are these: dog, MDCK; read-out: Activity.
Data set [9] is described as follows: Area Under plasma concentration time curve in rat upon peroral administration. Format: ADME, organism-based. The conditions noted are these: po. Put shortly: as §1
The next data set is filed under the species Homo sapiens. Put plainly: Selectivity as ratio between IC50 against Cathepsin V and IC50 against Cathepsin K. Summed up:
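Conditions were pH 5.5 acetate buffer with 10 mM DTT, 120 mM NaCl and 10% DMSO at 30 °C, with fluorescence progress curves over 2.3 h. The IC50 fits gave the ratio.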

Data set [10] is described as follows: Selectivity as ratio between IC50 against Cathepsin L and IC50 against Cathepsin K. Summed up: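 Both assays used pH 5.5 acetate/DTT/NaCl, 10% DMSO, 30 °C and AMC fluorescence progress curves over 2.3 h. IC50s were fitted from rate vs [I] and taken as a ratio.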
Data set [11] can be described thus: Selectivity ratio between IC50 against Cathepsin S and IC50 against Cathepsin K. Put shortly: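 Recombinant human cathepsin S was run with Cbz-Val-Val-Arg-AMC at 10 μM final (Km >100 μM); human cathepsin K used Cbz-Phe-Arg-AMC at 10 μM. Both were in pH 5.5 sodium acetate with 10 mM DTT, 120 mM NaCl and 10% DMSO at 30 °C, with AMC fluorescence progress curves over 2.3 h. The ratio was taken from the fitted IC50s.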

Data set [12] in a line: Half-life in rat. The note with it: in vivo. The data set is classed as ADME, organism-based. Summed up: as §1
Data set [13] has as its target T2, Cathepsin K (Rattus norvegicus, UniProt O35186).
T2 sequence (O35186 whole entry): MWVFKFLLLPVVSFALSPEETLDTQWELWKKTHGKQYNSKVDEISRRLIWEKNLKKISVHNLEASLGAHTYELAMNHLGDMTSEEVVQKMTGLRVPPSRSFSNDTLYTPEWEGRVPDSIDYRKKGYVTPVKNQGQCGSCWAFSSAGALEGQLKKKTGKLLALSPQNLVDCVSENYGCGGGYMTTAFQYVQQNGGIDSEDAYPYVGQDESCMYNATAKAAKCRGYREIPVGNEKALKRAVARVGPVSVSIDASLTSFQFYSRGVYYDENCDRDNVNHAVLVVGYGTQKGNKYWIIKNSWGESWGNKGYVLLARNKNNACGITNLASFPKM
The data set can be described thus: Inhibition of cysteine protease cathepsin K of rat.

Chain of Cathepsin (H and K) (Homo sapiens) (P09668 whole entry, looked up, one chain of several): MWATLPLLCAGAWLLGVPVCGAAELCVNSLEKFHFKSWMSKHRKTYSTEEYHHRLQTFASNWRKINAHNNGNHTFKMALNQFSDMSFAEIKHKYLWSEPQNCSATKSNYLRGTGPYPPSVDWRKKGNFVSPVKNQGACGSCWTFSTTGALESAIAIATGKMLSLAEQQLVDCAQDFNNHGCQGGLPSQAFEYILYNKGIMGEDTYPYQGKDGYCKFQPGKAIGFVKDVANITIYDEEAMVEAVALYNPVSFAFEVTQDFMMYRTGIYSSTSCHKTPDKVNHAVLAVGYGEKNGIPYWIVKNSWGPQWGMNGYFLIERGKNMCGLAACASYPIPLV

Turning to `CCCC[C@H](NC(=O)OC(C(C)C)C(C)C)C(=O)C(=O)Nc1cc[nH]n1`, the Ratio in data set [1] stood at 670; in data set [3], 30; in the data set filed under Homo sapiens it was 21; in data set [10] it was 40; in data set [11] it was 3. The molecule also showed a bioavailability in data set [2] of 41%. In the data set filed under Rattus norvegicus, this molecule showed a Vss of 15 L/kg. The molecule also returned a Cmax in data set [4] of 370 ng/mL. In data set [5], the Tmax is 0.25 h. For the same molecule, the IC50 stood at 0.77 nM at Cathepsin K [6] and 13 nM against Cathepsin K [13]. The metabolised in [7] was 77%. The Papp in data set [8] was found to be 48 ×10⁻⁶ cm/s. The AUC in data set [9] stood at 1100 ng·h/mL. In [12], this molecule yielded a half-life of 11.7 h.

Regarding `CCCC[C@H](NC(=O)OC(C(C)C)C(C)C)C(=O)C(=O)Nc1ccccn1`, in data set [2], the bioavailability was 58%. The molecule further gave a Cmax in [4] of 1400 ng/mL. Besides, the Tmax in data set [5] was 0.25 h. Besides, the IC50 against Cathepsin K [6] is 32 nM. In addition, the metabolised in data set [7] turned out to be 63%. In [8], the Papp is 21 ×10⁻⁶ cm/s. Further, the AUC in [9] turned out to be 2700 ng·h/mL. In data set [12], this molecule had a half-life of 2.17 h.

Take `CCCC[C@H](NC(=O)OC(C(C)C)C(C)C)C(=O)C(=O)Nc1nccs1`: the bioavailability in [2] amounted to 18%. The concentration in data set [4] peaked (Cmax) at 170 ng/mL. For the same molecule, in data set [5], the Tmax is 0.167 h. Besides, the IC50 at Cathepsin K [6] turned out to be 40 nM. The metabolised in data set [7] is 98%. In addition, the Papp in data set [8] came out at 23 ×10⁻⁶ cm/s. Further, in data set [9], the AUC is 750 ng·h/mL. This molecule displayed a half-life in data set [12] of 2.17 h.

With `CCCC[C@H](NC(=O)OC(C(C)C)C(C)C)C(=O)C(=O)Nc1ccnn1C`, the Ratio in data set [1] is more than 400; in [3], more than 400; in the data set filed under Homo sapiens, 50; in data set [10] it was 250; in data set [11] it was 91. In data set [2], the bioavailability was 28%. In data set [4], this molecule came in with a Cmax of 970 ng/mL. Besides, in data set [5], the Tmax was 0.633 h. The IC50 against Cathepsin K [6] amounted to 32 nM; against Cathepsin K [13], 1700 nM. Besides, the metabolised in data set [7] amounted to 99%. Besides, the Papp in data set [8] was 49 ×10⁻⁶ cm/s. The same molecule displayed an AUC in data set [9] of 1800 ng·h/mL. Moreover, the half-life in data set [12] is 4 h.
